Results from different studies.
Lines come from different studies, so protocols differ. In brackets after ≈: the same amount, converted by molar mass.

| SMILES | tested on | assay | conditions | endpoint | result |
| --- | --- | --- | --- | --- | --- |
| Oc1cc(O)c2c(c1)O[C@H](c1cc(O)c(O)c(O)c1)[C@@H](O)C2 | Streptococcus mutans | microbial growth, broth dilution | 24 h | MIC | 100 µg/mL (≈ 327 µM) |
| c1ccc(Oc2ccc(Nc3c4c(nc5ccccc35)CCC4)cc2)cc1 | Leishmania infantum | parasite growth, MTT | promastigote | EC50 | 539 nM |
| C=C[C@]1(C)C[C@@H](OC(=O)CS[C@@H]2C[C@H]3CC[C@@H](C2)N3C)[C@]2(C)[C@H](C)CC[C@]3(CCC(=O)[C@H]32)[C@@H](C)[C@@H]1O | Streptococcus pyogenes | microbial growth | clinical isolate | MIC90 | 0.0312 µg/mL (≈ 0.0604 µM) |
| COc1ccc2/c(=N/c3ccccc3NC(=O)CN)cc(-c3ccc4c(c3)OCCO4)oc2c1 | HCT-116 | cell growth or viability, CCK-8 | 1 µM | inhibition | 11.4% |
| CC[C@H]1OC(=O)[C@H](C)[C@@H](O[C@H]2C[C@@](C)(OC)[C@@H](O)[C@H](C)O2)[C@H](C)[C@@H](O[C@@H]2O[C@H](C)C[C@H](N(C)C)[C@H]2O)[C@](C)(O)C[C@@H](C)/C(=N\OCOCCOC)[C@H](C)[C@@H](O)[C@]1(C)O | Streptococcus pyogenes | microbial growth | clinical isolate | MIC90 | 2 µg/mL (≈ 2.39 µM) |
| CCOc1ccc(Nc2c3c(nc4ccccc24)CCC3)cc1 | Leishmania infantum | parasite growth, MTT | promastigote | EC50 | 645 nM |
| O=C1OC[C@H]2OC(O)[C@H](O)[C@@H](O)[C@@H]2OC(=O)c2cc(O)c(O)c(O)c2-c2c(O)c(O)c3oc(=O)c4c(c(O)c(O)c5oc(=O)c2c3c54)-c2c1cc(O)c(O)c2O (mixture of isomers) | Streptococcus mutans | microbial killing, broth dilution |  | MBC | 400 µg/mL |
| Nc1nc2ccc(-c3c/c(=N\c4ccccc4NC(=O)CCN4CCOCC4)c4ccccc4o3)cc2o1 | HCT-116 | cell growth or viability, CCK-8 | 1 µM | inhibition | -4.11% |
| C[C@@H]1O[C@@H](OC[C@H]2O[C@@H](Oc3c(-c4ccc(O)c(O)c4)oc4cc(O)cc(O)c4c3=O)[C@H](O)[C@@H](O)[C@@H]2O)[C@H](O)[C@H](O)[C@H]1O | Streptococcus mutans | microbial growth, disc diffusion | 500 µg/disc | inhibition zone | 14 mm |
| C[C@@H]1[C@H](O)[C@@H](C)/C=C/C=C/C=C/C=C/C=C/C=C/C=C/[C@H](O[C@@H]2O[C@H](C)[C@@H](O)[C@H](N)[C@@H]2O)C[C@@H]2O[C@](O)(C[C@@H](O)C[C@@H](O)[C@H](O)CC[C@@H](O)C[C@@H](O)CC(=O)O[C@H]1C)C[C@H](O)[C@H]2C(=O)O | Leishmania infantum | parasite growth, MTT | promastigote | IC50 | 1490 nM |
| COc1ccc(NC(=O)NCc2cn(Cc3ccc(C)cc3)nn2)cc1 | PC-9 | cell growth or viability, CCK-8 | 50 µM, 72 h | viability | 113% |
| NCCCCC(=O)Nc1ccccc1/N=c1\cc(-c2ccc3c(c2)OCO3)oc2ccccc12 | HCT-116 | cell growth or viability, CCK-8 | 1 µM | inhibition | 3.02% |
| Cc1nc(Nc2ncc(C(=O)Nc3c(C)cccc3Cl)s2)cc(N2CC[C@H](O)C2)n1 | DOHH-2 | cell growth or viability, ATP luminescence | 10 µM, 72 h | inhibition | 86% |
| COc1ccc2oc(-c3ccc4nc(N)oc4c3)c/c(=N\c3ccccc3NC(=O)CCN)c2c1 | HCT-116 | cell growth or viability, CCK-8 | 1 µM | inhibition | 45.5% |
| CN[C@H](CC(C)C)C(=O)N[C@H]1C(=O)N[C@@H](CC(N)=O)C(=O)N[C@H]2C(=O)N[C@H]3C(=O)N[C@H](C(=O)N[C@H](C(=O)O)c4cc(O)cc(O)c4-c4cc3ccc4O)[C@H](O)c3ccc(c(Cl)c3)Oc3cc2cc(c3O[C@@H]2O[C@H](CO)[C@@H](O)[C@H](O)[C@H]2O[C@H]2C[C@](C)(N)[C@H](O)[C@H](C)O2)Oc2ccc(cc2Cl)[C@H]1O | Streptococcus pyogenes | microbial growth | clinical isolate | MIC90 | 1 µg/mL (≈ 0.69 µM) |
| CC(C)(C)[C@H](N)C(=O)Nc1ccccc1/N=c1\cc(-c2ccc3c(c2)OCO3)oc2ccccc12 | HCT-116 | cell growth or viability, CCK-8 | 1 µM | inhibition | 14.6% |
| O=c1oc2c(O)c(O)cc3c(=O)oc4c(O)c(O)cc1c4c23 | Streptococcus mutans | microbial growth, broth dilution | 24 h | MIC | 100 µg/mL (≈ 331 µM) |
| CS(=O)(=O)NCCC(=O)Nc1ccccc1/N=c1\cc(-c2ccc3nc(N)oc3c2)oc2ccccc12 | HCT-116 | cell growth or viability, CCK-8 | 1 µM | inhibition | 3.17% |
| O=C1O[C@H]2[C@@H]3OC(=O)c4cc(O)c(O)c(O)c4-c4c(O)c(O)c5oc(=O)c6c(c(O)c(O)c7oc(=O)c4c5c76)-c4c(cc(O)c(O)c4O)C(=O)OC[C@H]3OC(O)[C@@H]2OC(=O)c2cc(O)c(O)c(O)c2-c2c1cc(O)c(O)c2O (mixture of isomers) | Streptococcus mutans | microbial killing, broth dilution |  | MBC | 200 µg/mL |
